High-throughput results: PubChem, several laboratories
AI-2 QS modul: Vibrio harveyi AI-2 quorum sensing modulation. AID 2094. 0.4% of 300,000 active. activity change, % at 7.5 µM. Vibrio harveyi JMH597 AI-2 luminescence/OD600 ratio, 9 h; active compounds read low; strain lacks LuxN and CqsS sensors; 0 = neutral-control median; in the data active = activity change below about -75%, passing the limit was not always enough;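 note: luminescence divided by OD600 gain over 9 h not by final OD600 alone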
T cruzi inh: blocks replication of Trypanosoma cruzi | 1.4% of 300,000 active | T. cruzi beta-gal in NIH3T3, luminescence, 90 h | AID 1885 | inhibition, % (test concentration not listed);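 active = mean inhibition across valid replicates above about 55%, limit read from the data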;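 note: signal also drops with host cell toxicity which is not excluded here; 0% = plate median of DMSO wells and 100% = zero luminescence signal; higher percent means less beta-gal luminescence so fewer parasites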
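Read-out: Parasite load inhibition, % | Test system: Mouse NIH/3T3 fibroblasts infected with β-gal-expressing T. cruzi Tulahuen C4 | Amount: 5,000 cells/well | Medium: DMEM, 2% fetal bovine serum | Signal: GalScreen β-gal luminescence, detergent lysis, 60 min | Timing: 3 h attach, ≥90 h co-culture | Also added: Tulahuen C4 trypomastigotes, 5000/well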
UBC13 polyUb: inhibitors of human UBC13 polyubiquitin chain formation; TR-FRET; inhibition, % at 20 µM; 0.47% of 330,000 active; in the data active = inhibition above about 45%, passing the limit was not always enough
Target sequence (P61088 whole entry, looked up): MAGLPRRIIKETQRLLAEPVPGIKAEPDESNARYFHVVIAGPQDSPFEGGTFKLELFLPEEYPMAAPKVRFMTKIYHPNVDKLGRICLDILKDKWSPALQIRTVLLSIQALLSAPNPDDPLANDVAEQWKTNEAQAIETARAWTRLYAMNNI
pCIP destab: lowers stability of the mouse p/CIP coactivator protein; Q05BA5; decrease of EGFP signal, % at 10 µM; F442A p/CIP-EGFP cells, EGFP fluorescence, 16 h; 0.01% of 290,000 active;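 active = EGFP signal decrease of at least 30% at 10 µM or well 3 SD below plate mean, unless failing retest; inactive = the rest, including hits failing retest or dose response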
PP1 inh: counter-screen for PP5 inhibitors: inhibitors of human PP1-alpha; 0.9% of 320,000 active; purified PP1alpha, OMFP fluorescence; P62136; inhibition, % at 6.7 µM;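 active = inhibition above the mean inhibition of all tested compounds plus 3 SD, computed separately for each screening campaign, cut at about 15% in these data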
Target sequence (P62136 whole entry, looked up): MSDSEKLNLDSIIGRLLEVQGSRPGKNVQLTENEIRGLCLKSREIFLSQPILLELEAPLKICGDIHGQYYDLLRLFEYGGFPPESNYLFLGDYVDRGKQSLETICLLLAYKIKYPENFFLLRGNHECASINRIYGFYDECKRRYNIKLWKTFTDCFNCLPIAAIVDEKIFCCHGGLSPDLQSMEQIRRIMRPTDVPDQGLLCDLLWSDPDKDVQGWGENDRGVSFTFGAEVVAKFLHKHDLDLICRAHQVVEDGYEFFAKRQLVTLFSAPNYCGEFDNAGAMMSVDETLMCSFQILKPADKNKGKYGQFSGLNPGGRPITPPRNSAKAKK
PP1 inh confirm: human PP1 phosphatase inhibition, confirmation. purified PP1alpha, OMFP substrate fluorescence. shares compounds with PP1 inh. 52% of 1,900 active. inhibition, % at 6.7 µM;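 active = mean PP1 inhibition above a set limit taken from the earlier primary screen, cut at about 15% in these data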
PP5 inh counter: counter-screen for PP1 inhibitors: human PP5 phosphatase inhibition; shares compounds with PP1 inh; purified PP5c, OMFP fluorescence; inhibition, % at 6.7 µM; 4% of 1,900 active; AID 2360;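 active = mean PP5 inhibition over triplicate wells above about 9.5% taken from the earlier PP1 screen, limit read from the data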
An asterisk follows results filed as active; · = no result given. A selection: hits, their analogues and other compounds. The true share with any hit is near 2.8%.

SMILES	AI-2 QS modul	T cruzi inh	UBC13 polyUb	pCIP destab	PP1 inh	PP1 inh confirm	PP5 inh counter
CN1CCc2cccc3c2C1Cc1ccc(O)c(O)c1-3 (stereo unspecified)	1	1	15	7	1	·	·
CN(CC(=O)Nc1ccccc1C(F)(F)F)CC(=O)N1CCCCCC1	·	·	0	·	0	·	·
Cc1cc(Cl)ccc1Oc1ccccc1C(=O)CC#N	36	2	-8	3	20*	0	-8
O=S(=O)(NCCCc1ccccc1)c1cccc2nsnc12	2	-3	-12	-2	0	·	·
COC(=O)c1ccc(NC(=O)c2ccc(NC(=O)c3ccco3)cc2)cc1	31	10	-2	-3	30*	26*	-2
O=C(Nc1nc(-c2cccnc2)cs1)c1ccccc1Cl	29	-7	-16	16	20*	23*	-6
O=c1c2ccccc2c(-c2ccccc2)nn1-c1cc(Cl)cc(Cl)c1	6	-27	-6	5	-1	·	·
O=c1[nH]c(NCCO)nc2c1C1(CCCCC1)Cc1ccccc1-2	·	·	18	2	19*	2	0
CN(CC(=O)Nc1ccc(F)cc1)C(=O)CN1C(=O)NC2(CCCc3ccccc32)C1=O (stereo unspecified)	16	-11	3	-8	-2	·	·
COc1nc(-c2ccccc2)ccc1-c1noc(COc2ccccc2)n1	14	8	14	-18	19*	15	-1
O=C(NNc1nc2ccc(Cl)cc2s1)c1cc(-c2cccs2)nc2ccccc12	5	-30	-73	0	25*	30*	-4
Cc1sc2nc(SCC(=O)N3CC(C)OC(C)C3)n(C)c(=O)c2c1C (stereo unspecified)	4	12	-5	-3	0	·	·
Cc1ccc(-n2c(=O)cc(NCc3cccnc3)[nH]c2=O)cc1	20	-1	-4	-9	25*	-4	-5
Cc1ccc(Nc2c(-c3ccccn3)nc3cccc(C)n23)cc1	-80*	59*	36	1	40*	50*	4
Cc1cc(C)nc(-n2nc(C)c3c(=O)[nH]c(C(F)(F)F)nc32)n1	0	-35	-5	-2	19*	-6	-6
CCc1nnc2n1N=C(c1ccc(-c3cc(Cl)ccc3Cl)o1)CS2	30	28	-10	-10	23*	12	-4
Clc1ccc(-c2c[n+](Cc3ccc(Br)cc3)c3n2CCCCC3)cc1	23	52	8	-15	-1	·	·
CCSc1nc2c(cnn2-c2ccc(C)cc2)c(=O)[nH]1	27	-9	-11	-4	22*	6	-4
COc1cccc(NC(=S)N(CCc2c(C)[nH]c3ccc(C)cc23)Cc2cccs2)c1	7	12	-12	-4	-1	·	·
O=C(/C=C/c1cccs1)NC(=S)NNC(=O)Cc1cccs1	-44	-5	-13	-1	25*	24*	-7
CC(=O)c1ccc(-n2c(=O)[nH]c(=O)c3c(N)c(C(=O)c4ccc(Cl)cc4)sc32)cc1	25	15	-6	-15	40*	28*	-3
Cc1ccc(NC(=O)CSc2ncc3ccccn23)cc1	5	4	28	-9	-8	·	·
O=c1cc(CSc2ccc(Cl)cc2)nc(-c2ccccc2)[nH]1	17	-24	-4	3	4	·	·
O=C(CCc1nnc(Cc2ccc(-c3ccccc3)cc2)o1)NCCc1cccnc1	1	8	4	1	0	·	·
CCCCCc1ccc(OCCOCCn2c[n+](C)c3ccccc32)c(CCCCC)c1	40	39	·	8	·	·	·
SMILES	AI-2 QS modul	T cruzi inh	UBC13 polyUb	pCIP destab	PP1 inh	PP1 inh confirm	PP5 inh counter
O=C(N/N=C/c1c[nH]c2ccccc12)C1CC1c1ccccc1 (stereo unspecified)	-16	-1	12	-3	5	·	·
C/C=C\C=C/C(=O)Nc1cccc(C2=NOC3(C2)C[C@@H](C(N)=O)N(C(=O)COc2ccc(Cl)cc2)C3)c1 (stereo partly specified)	35	0	-21	-16	19*	-2	-4
O=C(NCc1ccccn1)c1cc(S(=O)(=O)N2CCCCC2)ccc1Cl	·	·	-2	·	-6	·	·
COc1ccc(O)c(C(=O)c2cc(SCC(=O)O)c3nc4sc5c(c4c(=O)n3c2)CCCC5)c1	13	-3	12	-4	29*	19*	-3
O=C(COC(=O)COc1ccc(Cl)cc1)Nc1ncc(Br)s1	·	·	-2	·	·	·	·
CCOC(=O)c1cc(NC(=O)C2C3C=CC(O3)C2C(=O)O)cc(C(=O)OCC)c1 (stereo unspecified)	6	-1	-3	7	17*	0	1
NC(=O)c1ccccc1NC(=O)c1ccc2c(c1)OCO2	22	-6	-5	13	0	·	·
O=C(Nc1nnc(-c2cccs2)o1)c1cccc(C(F)(F)F)c1	47	48	-20	-3	20*	18*	1
CCC1(c2ccccc2)NC(=O)N(CC(=O)Nc2cc(S(=O)(=O)N3CCCCC3)ccc2OC(C)C)C1=O (stereo unspecified)	20	15	-9	·	18*	2	4
O=[N+]([O-])c1cc(/C=N/n2c(-c3ccncc3)n[nH]c2=S)ccc1Cl	17	-6	-11	-5	25*	4	-2
Brc1ccc(C2=Nn3c(nnc3-c3n[nH]c4c3CCC4)SC2)cc1	19	7	-2	-19	22*	2	-2
O=C(C[n+]1ccc(/C=N/O)cc1)NC(=O)Nc1ccccc1	·	·	6	·	1	·	·
COc1ccc(/C=N/Nc2cc(N3CCOCC3)ncn2)c(OC)c1	26	-8	-7	-2	-1	·	·
Cc1cc(=O)[nH]c(NCCO)n1	17	-16	-1	2	-2	·	·
CCc1ccc2nc(N3C(=O)C(O)=C(C(=O)c4ccco4)C3c3cccs3)sc2c1 (stereo unspecified)	40	-5	-20	13	29*	24*	1
c1ccc(-c2nc(NCc3ccco3)c3ccccc3n2)nc1	42	49	13	-18	26*	24*	-2
COc1ccc(Cn2c(SCc3ccccc3C)nc3cc(OC)c(OC)cc3c2=N)cc1	19	48	34	-15	30*	3	-1
O=C(N/N=C/c1cccc(F)c1)c1cc(-c2ccco2)nc2ccccc12	5	-17	35	-3	31*	11	-2
